# HTRA1 inh: inhibitors of human serine peptidase HTRA1. Q92743. recombinant HTRA1, FP-rhodamine activity-based probe, fluorescence polarization. inhibition, % at 5.96 µM. 340,000 compounds, 0.5% hits. AID 504803; in the data active = inhibition above about 36%;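 note: 0% = enzyme with DMSO and 100% = wells lacking enzyme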
# DAGLB inh: blocks human DAGLB lipase activity. HEK293T DAGLB membrane lysate, EnzChek fluorogenic substrate. inhibition, % at 5.17 µM. 340,000 compounds, 0.059% hits. AID 504411; in the data active = inhibition above about 34%;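 note: 0% = enzyme with vehicle and 100% = wells lacking enzyme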
# ABHD4 inh: inhibitors of mouse ABHD4; purified mABHD4, FP-Rh probe fluorescence polarization; inhibition, % at 8.92 µM; 370,000 compounds, 0.54% hits; AID 720543;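 active = inhibition exceeding the mean over every tested compound plus 3 SD, cut at about 30% in these data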;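 note: 0% = plate median of compound wells and 100% = S159A mutant with DMSO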
#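 System: mouse ABHD4 enzyme, wild type / Medium: HEPES pH 7.0, NaCl, Pluronic buffer / Reagent: FP-Rh activity-based fluorescent probe / Control set: S159A mutant high control, sample median low control / Detection: fluorescence polarization with parallel and perpendicular emission, 525/598 nm / Schedule: 45 min + 60 min at 25 °C / Compound dosing: 8.92 µM, single dose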
# PRMT1 inh: inhibitors of human PRMT1 | Q99873 | recombinant PRMT1, activity-based probe fluorescence polarization | 370,000 compounds, 1.3% hits | inhibition, % at 2.79 µM;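 active = inhibition above about 21% made by adding two undisclosed values, limit read from the data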
# Target sequence (Q99873 whole entry, looked up): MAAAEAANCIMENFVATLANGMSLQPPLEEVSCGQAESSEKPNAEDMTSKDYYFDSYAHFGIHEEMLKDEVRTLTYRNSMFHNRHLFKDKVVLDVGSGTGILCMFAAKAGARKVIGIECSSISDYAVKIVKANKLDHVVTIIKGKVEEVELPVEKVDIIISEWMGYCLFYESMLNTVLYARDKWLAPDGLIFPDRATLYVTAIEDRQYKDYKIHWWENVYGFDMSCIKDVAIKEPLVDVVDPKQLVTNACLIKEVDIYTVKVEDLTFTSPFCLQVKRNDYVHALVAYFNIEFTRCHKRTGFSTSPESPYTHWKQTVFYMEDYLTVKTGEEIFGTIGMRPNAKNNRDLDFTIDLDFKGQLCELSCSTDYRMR
# rCAG binder: r(CAG) repeat RNA binding; AID 651821; inhibition, % at 3 µM; 370,000 compounds, 1.3% hits; TO-PRO-1 dye displacement fluorescence;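 active = inhibition above the plate cutoff, the mean of all test compounds on that plate plus 3 SD, cut at about 35% in these data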;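 note: 0% = DMSO alone and 100% = 100 µM mitoxantrone as full dye displacement; higher means more dye released from RNA so lower well fluorescence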
# LEDGF integ inh: blocks HIV-1 LEDGF/p75-dependent DNA integration | TR-FRET IN-LEDGF/p75 DNA integration, Eu/Cy5 | inhibition, % at 3.7 µM | AID 743269 | 370,000 compounds, 0.64% hits;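 active = inhibition above the screen-wide mean plus 3 SD, cut at about 13% in these data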;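 note: signal is the Cy5 over europium emission ratio at 671 and 618 nm; 0% = plate median of compound wells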
# HTRA1 inh conf: HTRA1 (human) inhibition, confirmation | shares compounds with HTRA1 inh | inhibition, % at 5.96 µM | 1,600 compounds, 66% hits | recombinant HTRA1, FP-rhodamine activity-based probe, fluorescence polarization;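 active = mean inhibition over three repeats above a set limit taken from the earlier primary screen, cut at about 37% in these data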;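 note: 0% = HTRA1 with DMSO and 100% = wells lacking HTRA1; inhibitors block probe binding so polarization drops and inhibition rises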
# Starred values were filed as active, the others as inactive; x = not tested or not shown. Rows were chosen to be rich in hits. Some 3.2% of all compounds tested hit in one or more screens of this group.
SMILES,HTRA1 inh,DAGLB inh,ABHD4 inh,PRMT1 inh,rCAG binder,LEDGF integ inh,HTRA1 inh conf
O=C1CSC(=S)N1N=Cc1c[nH]c2ccc(Br)cc12,55.6*,-4.7,25.4,3.0,15.7,3.2,59.9*
COc1ccc(NC2CCN(C3CC(=O)N(c4ccc(F)c(Cl)c4)C3=O)CC2)cc1 (stereo unspecified),-13.4,6.3,-17.2,2.1,2.5,-4.3,x
N#C/C(=C\C1=C(N2CCOCC2)C(=C\c2ccc(Cl)cc2)/CC1)C(=O)Nc1ccccc1F,-0.3,3.0,-7.8,0.7,8.4,-1.4,x
O=C(Nc1ccc(N2CCCCC2)cc1)c1cc([N+](=O)[O-])cc([N+](=O)[O-])c1,5.7,-1.8,0.9,-1.1,-2.1,2.0,x
O=C(N/N=C/c1ccc([N+](=O)[O-])s1)c1cccc(Br)c1,44.9*,-1.9,11.7,-2.1,4.3,-0.3,45.5*
CN(C)CCCNC(=O)c1ccc(-c2cc(O)c3ncccc3c2)cc1,69.1*,1.0,10.6,-2.9,3.6,-7.5,85.5*
COc1cc(CNc2ccc(N3CCCC3)cc2)cc(Cl)c1OC,40.5*,6.3,22.5,4.5,12.2,0.9,28.1
Nc1c(C=C2C=CC(=O)C=C2)c(=O)nc2sc(CC(=O)N3CCCC3)nn12,1.3,-0.1,3.1,3.9,16.9,2.8,x
COc1cccc(/C=N/Nc2c(Cl)cncc2Cl)c1O,-14.3,-4.7,2.7,-6.8,1.9,3.8,x
CC1(C)CC(Nc2ccc(Nc3ccccc3)cc2)CC(C)(C)N1,41.9*,2.1,20.6,23.3*,2.7,1.7,54.5*
Cc1ccc(NC(=O)Cc2nc(CSc3nnc(-c4ccc5c(c4)OCO5)o3)cs2)cc1,-28.3,-4.2,13.7,1.6,1.4,-1.7,x
NC[C@@H]1O[C@H](C23CC4CC(CC(C4)C2)C3)Cc2c1ccc(O)c2O,60.3*,11.6,20.9,-1.2,23.4,-3.0,73.2*
Cc1cc(Oc2ccccc2)nc(-c2ccccc2O)n1,-13.7,-8.7,-7.3,-1.8,-0.4,0.3,x
Cc1c(CC(=O)O)c(=O)oc2cc(OCc3nn[nH]n3)ccc12,-1.8,-1.3,0.7,-3.2,-0.2,0.6,x
COc1cccc(/C=C2\SC(=S)N(CCC(=O)NNC(=O)c3ccccc3OC)C2=O)c1,39.3*,2.3,3.5,-2.5,3.7,-2.1,33.0
Cc1cc(NC(c2ccc(Cl)cc2)c2ccc3cccnc3c2O)no1 (stereo unspecified),48.5*,5.4,17.2,-2.3,3.5,6.1,50.7*
O=C(COC(=O)c1ccc(Cl)c(S(=O)(=O)N2CCCCCC2)c1)NCc1ccccc1,-24.6,-12.1,-10.1,0.5,1.3,-2.4,x
CN1CCN(CC(=O)N2CCn3c4c(c5cc(C6CCCCC6)ccc53)CCCC42)CC1 (stereo unspecified),41.5*,6.4,x,x,x,x,53.9*
CC(C)C(=O)OCC(=O)Nc1ccc(N=Nc2ccccc2)cc1,39.0*,11.7,1.1,0.8,5.1,1.0,49.0*
CCc1ccc2c(c1)C1(NN=C(c3ccc(C)cc3)S1)C(=O)N2 (stereo unspecified),36.5*,24.6,-0.8,12.8,13.7,-0.2,52.8*
COc1ccc(/C=N/n2c(-c3ccccc3)n[nH]c2=S)cc1,3.9,-0.5,4.7,2.4,11.0,0.2,x
CCOC(=O)[C@@]12CN(C(=O)OC(C)(C)C)CC=C1N(Cc1ccc(OC)cc1)C(=O)[C@H]2CC(=O)NCC1CCCCC1,x,x,10.5,1.1,1.3,-1.5,x
COc1ccc(OC)c(/C=N/NC(=O)C(=O)N2CCCCCC2)c1,42.5*,-0.4,0.7,-2.6,-5.7,1.9,-1.9
COc1cccc2c1C(=N)c1c(O)c3c(c(O)c1C2=O)CC(O)(C(C)=O)CC3OC1CC(N)C(O)C(C)O1 (stereo unspecified),41.2*,12.6,x,x,x,x,42.6*
CCOC(=O)c1c(C)[nH]c(C)c1C(=O)COc1ccc(NC(=O)c2ccco2)cc1,-4.7,0.9,-3.6,-2.4,1.2,-1.2,x
SMILES,HTRA1 inh,DAGLB inh,ABHD4 inh,PRMT1 inh,rCAG binder,LEDGF integ inh,HTRA1 inh conf
CC(=O)Nc1ccc(Br)c2ccccc12,3.4,2.5,-0.2,2.1,1.4,-6.1,x
CCOc1cc(CNc2ccc(N3CCCC3)cc2)cc(Cl)c1OC,55.4*,7.7,27.7,8.5,13.4,2.8,23.4
COc1cccc(/C=N/Nc2ncnc3c2ncn3Cc2ccccc2)c1O,41.3*,5.1,25.0,-2.5,9.4,-3.0,47.4*
O=C(CN1C(=O)NC2(CCc3ccccc32)C1=O)c1ccc(Br)s1 (stereo unspecified),-22.6,-0.9,-4.8,0.3,17.5,4.9,x
CCOC(=O)N1CCN(c2ccc(S(=O)(=O)N3CCOCC3)cc2[N+](=O)[O-])CC1,5.5,1.7,-3.5,-1.4,-3.5,-0.8,x
COC(=O)c1ccc(NC(=O)CNC(=O)C2CCCCC2)c(C)c1,5.0,3.3,-4.1,1.2,-0.5,-2.1,x
CCCNC(=O)c1ccc(S(N)(=O)=O)cc1,-0.9,1.2,-9.7,5.4,0.2,2.8,x
CCc1nc(SCC(=O)Nc2ccccc2OC)c2c(C)c(C)sc2n1,-44.3,-8.5,-2.9,0.4,1.6,1.4,x
C=C1N(C)c2cc([N+](=O)[O-])c(N)cc2C1(C)C,54.2*,13.2,22.9,3.2,16.8,0.8,32.7
CCOc1ccccc1NC(=O)C(=O)CC(=O)c1cccc(OC)c1,6.3,-1.3,8.7,5.5,11.2,-0.6,x
CN(CC(=O)Nc1ccccc1Br)C(=O)c1cc([N+](=O)[O-])ccc1N1CCOCC1,91.7*,0.2,-5.3,-1.6,1.7,5.8,-2.4
CCC1=NN(C(=O)c2cccc(Br)c2)C(O)(c2ccc(Br)cc2)C1 (stereo unspecified),74.7*,10.9,-5.8,1.0,6.2,-2.9,68.4*
Clc1cccc(CNc2ccn3nc(-c4ccc(OCCN5CCOCC5)cc4)cc3n2)c1,x,x,-27.6,-3.4,2.4,1.0,x
COc1ccccc1CNc1ccc(N2CCCCC2)cc1,56.8*,16.9,x,x,x,x,14.5
Cc1cc(Nc2ccc3c(c2)OCCO3)n2ncnc2n1,3.3,0.7,2.0,-0.5,5.7,-0.8,x
c1ccc2c(c1)NCC1CCCN21 (stereo unspecified),43.7*,4.8,21.9,10.1,11.8,-2.0,18.4
Nc1nc2c(F)cccc2s1,4.3,2.2,1.4,-0.4,-1.9,-4.9,x
CC(C)(C)Cc1nnc(NS(=O)(=O)c2ccc(F)cc2)s1,-0.3,5.3,-4.8,-0.4,18.3,-0.8,x
CC(=O)NC(c1ccc(Cl)cc1)c1ccc2cccnc2c1O (stereo unspecified),46.4*,11.8,13.2,0.1,1.7,3.2,79.2*

# Source: PubChem BioAssay
